4 compounds from ChEMBL document CHEMBL2176896, “Phthalazine derivatives containing imidazole rings behave as Fe-SOD inhibitors and show remarkable anti-T. cruzi activity in immunodeficient-mouse mode of infection” (J Med Chem, 2012) can be followed below.

Activity calls are given as the source filed them. The calls are words filed in the database; no cut-off is given here.

Data set [1] has as its target Superoxide dismutase [Cu-Zn] (Homo sapiens, UniProt P00441). The data set is described as follows: Inhibition of SOD1 in human erythrocytes by spectrophotometry. The data set is classed as cell-based. In short, it runs like this: (§1)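 Enzyme from sonicated parasites in STE buffer, pH 7.8, or human erythrocyte CuZn-SOD. Activity measured as NBT reduction by superoxide (Beyer–Fridovich): methionine, NBT, Triton X-100 and riboflavin, with A560 read before and after 10 min of light. Compounds tested at 1–100 μM. Mean of five; IC50 by linear regression from Kc.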

A short description of data set [2]: Selectivity index, ratio of IC50 for african green monkey Vero cells to IC50 for Trypanosoma cruzi IRHOD/VO/2008/SN3 blood trypomastigotes. The class given is toxicity, cell-based. The note with it: Vero cells versus Trypanosoma cruzi blood trypomastigotes, read-out: Ratio IC50.
Data set [3] is described as follows: Selectivity index, ratio of IC50 for african green monkey Vero cells to IC50 for Trypanosoma cruzi IRHOD/VO/2008/SN3 intracellular amastigotes. The data set is classed as toxicity, cell-based. The note with it: read-out: Ratio IC50.
The nature of data set [4]: Selectivity index, ratio of IC50 for african green monkey Vero cells to IC50 for Trypanosoma cruzi IRHOD/VO/2008/SN3 axenic amastigotes. The class given is toxicity, cell-based. The conditions noted are these: Vero cells versus Trypanosoma cruzi axenic amastigotes, read-out: Ratio IC50.
Data set [5] can be described thus: Selectivity index, ratio of IC50 for african green monkey Vero cells to IC50 for Trypanosoma cruzi IRHOD/VO/2008/SN3 epimastigotes. The class given is toxicity, cell-based. The note with it: Vero cells versus Trypanosoma cruzi epimastigotes, read-out: Ratio IC50.
The nature of data set [6]: Toxicity against african green monkey Vero cells. The class given is cell-based, Chlorocebus sabaeus.
The subject of data set [7] is Trypanosoma cruzi. The data set is described as follows: Induction of ultrastructural modifications in Trypanosoma cruzi Maracay at IC25 level incubated for 96 hrs by transmission electron microscopy. The class given is functional, organism-based. In short, it runs like this:
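Maracay epimastigotes at 5 × 10^5 cells/mL exposed at IC25 for 96 h. Pellets washed in PBS, fixed in 2% paraformaldehyde/glutaraldehyde in 0.05 M cacodylate (pH 7.4) for 4 h at 4 °C, then examined by TEM.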

Data set [8] can be described thus: Selectivity index, ratio of IC50 for SOD1 in human erythrocytes to IC50 for Trypanosoma cruzi IRHOD/VO/2008/SN3 epimastigotes Iron superoxide dismutase. The class given is cell-based.
Data set [9] is described as follows: Inhibition of Trypanosoma cruzi IRHOD/VO/2008/SN3 epimastigotes Iron superoxide dismutase by spectrophotometry. In short, it runs like this: as §1
Data set [10] relates to Trypanosoma cruzi. The data set is described as follows: Antitrypanosomal activity against Trypanosoma cruzi IRHOD/VO/2008/SN3 metacyclic forms infected in african green monkey Vero cells assessed as inhibition of trypomastigotes level at IC25 level 0.5 to 10 days. The data set is classed as functional. The method, boiled down: (§2)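 Vero cells in RPMI infected with metacyclic forms at 10:1. Compounds added at IC25 immediately after infection for 12 h at 37 °C, 5% CO2, then washed off. Cultures grown 10 days with fresh medium every 48 h. Giemsa slides scored for % infected cells and amastigotes per cell (>100 cells); trypomastigotes in medium counted. Mean of four.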

The test system of data set [11] is Trypanosoma cruzi. Briefly: Antitrypanosomal activity against Trypanosoma cruzi IRHOD/VO/2008/SN3 metacyclic forms infected in african green monkey Vero cells assessed as inhibition of intracellular amastigotes replication at IC25 level 0.5 to 10 days. The class given is functional. In short, it runs like this: as §2
In data set [12] the test system is Trypanosoma cruzi. Briefly: Antitrypanosomal activity against Trypanosoma cruzi IRHOD/VO/2008/SN3 metacyclic forms infected in african green monkey Vero cells assessed as inhibition of infection rate at IC25 level 0.5 to 10 days. The class given is functional. The method, boiled down:
as §2

Data set [13] relates to Trypanosoma cruzi. Briefly: Antitrypanosomal activity against Trypanosoma cruzi IRHOD/VO/2008/SN3 isolated from mouse blood trypomastigotes incubated for 24 hrs. The data set is classed as functional, organism-based. The note with it: IRHOD/VO/2008/SN3, Blood. In short, it runs like this:
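Blood from BALB/c mice 7 days post-infection, drawn by cardiac puncture into 3.8% citrate (7:3). Compounds in PBS at 10, 25 and 50 μM final, mixed with infected blood (~1 × 10^6 parasites/mL). Shaken 10 min at room temperature, held 24 h at 4 °C. Parasites counted at 1:100 dilution against a PBS control.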

Data set [14] concerns Trypanosoma cruzi. Briefly: Antitrypanosomal activity against Trypanosoma cruzi IRHOD/VO/2008/SN3 intracellular amastigotes infected in african green monkey Vero cells incubated for 72 hrs. The class given is functional, organism-based. The conditions noted are these: IRHOD/VO/2008/SN3, Vero. The method, boiled down:
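Vero cells (1 × 10^4/well) grown 2 days on coverslips, then infected with metacyclic forms at 10:1 for 24 h at 37 °C. Extracellular parasites washed off. Compounds at 1–100 μM for 72 h in RPMI with 10% FBS. Amastigotes counted on methanol-fixed, Giemsa-stained slides against untreated cultures. Mean of four determinations; IC50.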

In data set [15] the test system is Trypanosoma cruzi. The data set is described as follows: Antitrypanosomal activity against Trypanosoma cruzi IRHOD/VO/2008/SN3 […] amastigotes infected in african green monkey Vero cells incubated for 72 hrs. The class given is functional, organism-based. The note with it: IRHOD/VO/2008/SN3, Vero.
Data set [16] deals with Trypanosoma cruzi. Briefly: Antitrypanosomal activity against Trypanosoma cruzi IRHOD/VO/2008/SN3 epimastigotes incubated for 72 hrs. The note with it: IRHOD/VO/2008/SN3, 72 h.
Data set [17] concerns Trypanosoma cruzi. Briefly: Effect on glucose metabolism in Trypanosoma cruzi IRHOD/VO/2008/SN3 epimastigotes assessed as excreted acetate level at IC25 level incubated for 96 hrs at 28 degC by [1H]NMR spectroscopy.
Data set [18] relates to Trypanosoma cruzi. Briefly: Effect on glucose metabolism in Trypanosoma cruzi IRHOD/VO/2008/SN3 epimastigotes assessed as excreted ethanol level at IC25 level incubated for 96 hrs at 28 degC by [1H]NMR spectroscopy.
The subject of data set [19] is Trypanosoma cruzi. Briefly: Effect on glucose metabolism in Trypanosoma cruzi IRHOD/VO/2008/SN3 epimastigotes assessed as excreted succinate level at IC25 level incubated for 96 hrs at 28 degC by [1H]NMR spectroscopy.
The subject of data set [20] is Trypanosoma cruzi. Briefly: Effect on glucose metabolism in Trypanosoma cruzi IRHOD/VO/2008/SN3 epimastigotes assessed as excreted L-alanine level at IC25 level incubated for 96 hrs at 28 degC by [1H]NMR spectroscopy.
Data set [21] concerns Trypanosoma cruzi. The data set is described as follows: Effect on glucose metabolism in Trypanosoma cruzi IRHOD/VO/2008/SN3 epimastigotes assessed as excreted L-lactate level at IC25 level incubated for 96 hrs at 28 degC by [1H]NMR spectroscopy.
For data set [22], the system named is Trypanosoma cruzi. Briefly: Antitrypanosomal activity against Trypanosoma cruzi IRHOD/VO/2008/SN3 metacyclic forms infected in BALB/c mouse model of chronic Chagas disease subjected to 3 cycles of immunosuppression with 50 mg/kg cyclophosphamide monohydrate for 3 consecutive weeks assessed as parasitemia reactivation level at 5 mg/kg/day, ip administered for 5 consecutive days starting on day 7 post infection until day 12 post infection and measured on day 150 post infection. The data set is classed as functional. The method, boiled down: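 Female BALB/c mice (6–8 wk, 25–30 g), six per group, were infected ip with 5 × 10^5 metacyclic trypomastigotes from infected mouse blood and dosed ip daily on days 7–12 pi. From day 120 pi a subgroup got three 4-day cycles of cyclophosphamide 50 mg/kg, 3 days apart. Parasites were counted by Neubauer chamber the day after cycle three in 5 μL mandibular-vein blood (1:100 PBS). Reactivation was scored against the matching non-immunosuppressed group; three experiments.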

The test system of data set [23] is Trypanosoma cruzi. The data set is described as follows: Antitrypanosomal activity against Trypanosoma cruzi IRHOD/VO/2008/SN3 metacyclic forms infected in BALB/c mouse model of acute Chagas disease assessed as reduction parasitemia at 5 mg/kg/day, ip administered for 5 consecutive days starting on day 7 post infection until day 12 post infection and measured on day 25 post infection. The data set is classed as functional, organism-based. In short, it runs like this: (§3)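 Groups of six female BALB/c mice (6–8 weeks, 25–30 g) inoculated ip with 5 × 10^5 metacyclic trypomastigotes. Dosed ip at 5 or 15 mg/kg/day on days 7–12 pi; untreated infected controls. Mandibular-vein blood (5 μL in 495 μL PBS) counted every 3 days for 40 days in a Neubauer chamber, as parasites/mL.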

Data set [24] deals with Trypanosoma cruzi. Briefly: Antitrypanosomal activity against Trypanosoma cruzi IRHOD/VO/2008/SN3 metacyclic forms infected in BALB/c mouse model of acute Chagas disease assessed as reduction parasitemia at 5 mg/kg/day, ip administered for 5 consecutive days starting on day 7 post infection until day 12 post infection and measured on day 40 post infection. The class given is functional. More on the design: scale not given: the % may be the effect or the level left. The note with it: route intraperitoneal. The method, boiled down: as §3

Data set [25] is described as follows: Toxicity in Trypanosoma cruzi IRHOD/VO/2008/SN3 metacyclic forms infected BALB/c mouse model of acute Chagas disease assessed as mortality incidence at 5 mg/kg/day, ip administered for 5 consecutive days starting on day 7 post infection until day 12 post infection and measured 40 days post infection. The class given is organism-based. The conditions noted are these: BALB/c, in vivo, read-out: Activity. Set-up: route intraperitoneal. The method, boiled down:
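Female BALB/c mice (6–8 wk, 25–30 g), six per group, were infected ip with 5 × 10^5 metacyclic trypomastigotes from infected mouse blood. Once infection was confirmed, compound was given ip daily on days 7–12 pi. An infected untreated group served as control. Deaths were recorded during treatment, and parasitemia was counted in mandibular-vein blood every 3 days up to day 40 pi.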

For data set [26], the system named is Trypanosoma cruzi. Briefly: Antitrypanosomal activity against Trypanosoma cruzi IRHOD/VO/2008/SN3 metacyclic forms infected in BALB/c mouse model of acute Chagas disease assessed as reduction parasitemia at 5 mg/kg/day, ip administered for 5 consecutive days starting on day 7 post infection until day 12 post infection and measured on day 15 to 20 post infection. The data set is classed as functional. More on the design: scale not given: the % may be the effect or the level left. The note with it: route intraperitoneal. The method, boiled down:
as §3

Superoxide dismutase [Cu-Zn], sequence (P00441 whole entry): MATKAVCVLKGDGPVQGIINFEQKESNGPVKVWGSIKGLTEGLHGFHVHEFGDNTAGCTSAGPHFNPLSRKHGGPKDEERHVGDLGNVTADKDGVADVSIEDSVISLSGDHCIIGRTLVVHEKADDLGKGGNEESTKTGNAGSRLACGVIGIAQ

Take `c1ccc2c(NCCc3cnc[nH]3)nnc(NCCc3cnc[nH]3)c2c1`: the figures for the IC50 in data set [1] and in [6] were 125 µM and 324 µM, respectively. Moreover, the selectivity ratio in data set [2] turned out to be 14.4; in data set [3], 17.9; in data set [4], 21.3; in data set [5], 24.9.

In the case of `c1ccc2c(NCCCn3ccnc3)nnc(NCCCn3ccnc3)c2c1`, in the data set with Trypanosoma cruzi [7], the result was Active. The Ratio IC50 in [8] turned out to be 1.6. The half-inhibitory concentration (IC50) came out at 66 µM in data set [1]; 41.7 µM in data set [9]; 302 µM in data set [6]; 16.9 µM in the data set on Trypanosoma cruzi [13]; 16.6 µM in the data set on Trypanosoma cruzi [14]; 12.4 µM with Trypanosoma cruzi [15]. The compound further gave a concentration for half-maximal inhibition (IC50) in the data set on Trypanosoma cruzi [16] of 17.4 µM. In addition, the entries for the “inhibition (INH)” value in the data set on Trypanosoma cruzi [10], in the data set with Trypanosoma cruzi [11] and with Trypanosoma cruzi [12] were 57.8%, 41.1% and 51.5%, respectively. Moreover, the selectivity ratio in data set [2] amounted to 17.8; in data set [3] it was 18.2; in data set [4], 24.2; in [5] it was 17.3. Moreover, the figures for the Activity in the data set with Trypanosoma cruzi [17] and in the data set with Trypanosoma cruzi [21] were -21% and -24%, respectively. Besides, the outcome in the data set on Trypanosoma cruzi [18], with Trypanosoma cruzi [19] and with Trypanosoma cruzi [20] was inactive.

As to `c1ccc2c(NCCc3c[nH]cn3)nnc(NCCc3c[nH]cn3)c2c1`, in the data set with Trypanosoma cruzi [7], the outcome was Active. The Ratio IC50 in [8] came out at 2.6. The concentration for half-maximal inhibition (IC50) in [9] came out at 48 µM; in the data set with Trypanosoma cruzi [13], 22.5 µM; in the data set on Trypanosoma cruzi [14], 18.1 µM; in the data set on Trypanosoma cruzi [15] it was 15.2 µM; in the data set on Trypanosoma cruzi [16] it was 13 µM. Besides, the “inhibition (INH)” value is 63.8% in the data set with Trypanosoma cruzi [10], 48.7% in the data set with Trypanosoma cruzi [11] and 65.1% in the data set with Trypanosoma cruzi [12]. The Activity with Trypanosoma cruzi [17] is given as -10%; in the data set with Trypanosoma cruzi [21], -15%. Further, the result with Trypanosoma cruzi [18], in the data set on Trypanosoma cruzi [19] and in the data set with Trypanosoma cruzi [20] was inactive.

Consider `O=C(Cn1ccnc1[N+](=O)[O-])NCc1ccccc1` [BENZNIDAZOLE], for which the Activity is reported as 36% with Trypanosoma cruzi [22], 16.7% in the data set with Trypanosoma cruzi [24] and 15.3% in the data set with Trypanosoma cruzi [26]. In addition, the outcome in the data set on Trypanosoma cruzi [23] was Active. In data set [25], the mortality at 960 h was determined as 20%. Besides, the figures for the “inhibition (INH)” value in the data set with Trypanosoma cruzi [10], in the data set on Trypanosoma cruzi [11] and in the data set on Trypanosoma cruzi [12] were 41.6%, 12.5% and 39.4%, respectively. In addition, the figures for the IC50 in the data set on Trypanosoma cruzi [13], with Trypanosoma cruzi [15] and in the data set with Trypanosoma cruzi [16] were 16.4 µM, 18.9 µM and 15.9 µM, respectively.

Usually IC50 stands for the concentration that inhibits the measured activity by half.
